We go through ten compounds from ChEMBL document CHEMBL1147157, “Virtual screening for novel openers of pancreatic K(ATP) channels” (J Med Chem, 2007).

The target of assay [1] is Sulfonylurea receptor 1, Kir6.2 (Homo sapiens) (UniProt Q14654+Q09428). As to the kind of experiment: Activity at Kir6.2/SUR1 KATP channels expressed in HEK293 cells assessed as repolarization of tolbutamide-induced membrane depolarization relative to BPDZ73. It counts as cell-based. In a few lines:
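HEK 293 cells stably expressing human Kir6.2/SUR1, seeded on poly(lysine)-coated plates, cultured 2 days. Membrane-potential fluorescent dye (ex 490/em 550 nm) in loading buffer/HBSS with 10 µM tolbutamide, 34 °C; fluorescence read before and 5-10 min after compound.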

In assay [2] the target is Sulfonylurea receptor 1, Kir6.2 (Homo sapiens, UniProt Q09428+Q14654). Briefly: Activity at Kir6.2/SUR1 KATP channels expressed in HEK293 cells assessed as repolarization of tolbutamide-induced membrane depolarization. Type of assay: cell-based.
Chain of Sulfonylurea receptor 1, Kir6.2 (Q14654 whole entry): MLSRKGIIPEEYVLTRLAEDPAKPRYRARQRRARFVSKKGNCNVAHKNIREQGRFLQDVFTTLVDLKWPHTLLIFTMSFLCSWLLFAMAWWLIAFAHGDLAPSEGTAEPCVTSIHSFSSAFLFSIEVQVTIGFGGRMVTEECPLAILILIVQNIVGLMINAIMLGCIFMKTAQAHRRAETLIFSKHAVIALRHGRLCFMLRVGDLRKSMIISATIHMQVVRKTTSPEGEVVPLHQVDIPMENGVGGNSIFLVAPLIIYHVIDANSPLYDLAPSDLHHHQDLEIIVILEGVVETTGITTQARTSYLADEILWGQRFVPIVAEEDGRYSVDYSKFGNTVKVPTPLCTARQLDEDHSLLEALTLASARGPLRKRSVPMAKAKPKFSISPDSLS
Chain of Sulfonylurea receptor 1, Kir6.2 (Q09428 whole entry): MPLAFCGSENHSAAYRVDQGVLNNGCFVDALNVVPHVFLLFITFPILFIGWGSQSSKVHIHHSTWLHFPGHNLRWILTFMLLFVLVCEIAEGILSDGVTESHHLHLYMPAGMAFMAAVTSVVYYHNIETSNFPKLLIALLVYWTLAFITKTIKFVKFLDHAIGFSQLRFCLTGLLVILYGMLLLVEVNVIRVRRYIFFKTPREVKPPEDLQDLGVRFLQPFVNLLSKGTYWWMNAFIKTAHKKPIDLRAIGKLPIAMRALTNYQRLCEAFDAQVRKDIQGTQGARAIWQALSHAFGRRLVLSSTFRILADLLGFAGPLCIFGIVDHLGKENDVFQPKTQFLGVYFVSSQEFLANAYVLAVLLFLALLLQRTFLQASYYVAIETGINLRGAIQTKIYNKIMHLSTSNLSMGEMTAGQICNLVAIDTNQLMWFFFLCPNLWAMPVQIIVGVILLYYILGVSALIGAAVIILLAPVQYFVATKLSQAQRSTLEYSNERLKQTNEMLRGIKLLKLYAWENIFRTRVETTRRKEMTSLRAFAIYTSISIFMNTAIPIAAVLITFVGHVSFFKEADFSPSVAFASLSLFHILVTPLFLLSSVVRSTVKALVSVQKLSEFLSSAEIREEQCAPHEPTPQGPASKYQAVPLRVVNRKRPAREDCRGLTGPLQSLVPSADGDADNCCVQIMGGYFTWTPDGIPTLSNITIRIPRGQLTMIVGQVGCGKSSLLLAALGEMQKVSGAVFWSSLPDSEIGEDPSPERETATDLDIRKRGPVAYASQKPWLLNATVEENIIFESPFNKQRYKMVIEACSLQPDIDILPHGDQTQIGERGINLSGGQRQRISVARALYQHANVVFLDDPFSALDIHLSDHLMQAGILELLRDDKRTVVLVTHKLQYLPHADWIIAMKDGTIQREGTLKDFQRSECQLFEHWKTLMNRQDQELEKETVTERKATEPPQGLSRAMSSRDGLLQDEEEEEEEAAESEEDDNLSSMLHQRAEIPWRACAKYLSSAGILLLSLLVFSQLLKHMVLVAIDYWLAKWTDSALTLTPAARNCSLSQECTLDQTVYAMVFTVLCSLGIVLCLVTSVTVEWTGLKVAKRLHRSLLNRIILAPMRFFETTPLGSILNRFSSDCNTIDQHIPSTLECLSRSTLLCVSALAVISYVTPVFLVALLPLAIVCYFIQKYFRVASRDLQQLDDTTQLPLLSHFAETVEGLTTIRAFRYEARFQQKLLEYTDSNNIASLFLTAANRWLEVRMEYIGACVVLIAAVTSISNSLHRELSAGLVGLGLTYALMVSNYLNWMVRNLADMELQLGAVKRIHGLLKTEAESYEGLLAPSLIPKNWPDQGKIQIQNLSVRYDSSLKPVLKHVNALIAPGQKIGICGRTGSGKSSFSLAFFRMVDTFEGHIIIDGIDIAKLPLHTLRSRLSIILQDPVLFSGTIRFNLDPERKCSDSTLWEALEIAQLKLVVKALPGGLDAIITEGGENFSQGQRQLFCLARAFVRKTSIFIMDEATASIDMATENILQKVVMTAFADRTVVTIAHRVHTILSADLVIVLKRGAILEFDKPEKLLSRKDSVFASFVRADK
Assay [3] is described as follows: Inhibition of insulin release from rat INS-1E cells.

By Emax is commonly meant the greatest response seen or fitted, relative to the assay's reference. Broadly, the EC50 is the concentration that produces a half-maximal response. Take `CC(=O)Nc1nc2ccccc2n1CCN1CCCC1`: in assay [1], the maximum response (Emax) was found to be 55%. Further, the EC50 in assay [2] is over 30 µM.

Broadly, the IC50 is the midpoint of a concentration-inhibition curve. A higher IC50 goes with weaker potency. Regarding `COc1ccc2nc(C(F)(F)F)c(C#N)c(N)c2c1`, the Emax in assay [1] stood at 160%. Further, in assay [3], half-maximal inhibition (IC50) required 25 µM. In addition, the 50% effective concentration (EC50) in assay [2] turned out to be 15 µM.

With `COc1ccc2[nH]c(N3CCCCC3)nc2c1`, the Emax in assay [1] is 52%. For the same compound, the EC50 in assay [2] was over 30 µM.

For the compound `CC(C)NC1=NS(=O)(=O)c2cc(Cl)ccc2N1`, the Emax in assay [1] was found to be 100%. Also, the IC50 in assay [3] was 0.94 µM. Moreover, in assay [2], the half-maximal effective concentration (EC50) is 0.25 µM.

In the case of `NC(=O)c1ccccc1NS(=O)(=O)c1ccc(Cl)cc1`, in assay [1], the Emax amounted to 47%. For the same compound, the EC50 in assay [2] was over 30 µM.

`O=c1[nH]cnc2ncc(-c3ccccc3)nc12`: the Emax in assay [1] stood at 84%. Also, in assay [2], the EC50 is over 30 µM.

Take `O=C(Nc1nccs1)c1c(O)c2cc(Cl)ccc2oc1=O`: in assay [1], the Emax is 171%. The compound further registered an IC50 in assay [3] of 56 µM. Moreover, the EC50 in assay [2] was over 30 µM.

`N#Cc1c(-c2ccccc2)c(-c2ccccc2)n[nH]c1=O`: the Emax in assay [1] is 55%. Further, in assay [2], the EC50 is over 30 µM.

Turning to `OCCn1c(-c2ccc(F)cc2)cs/c1=N\c1ccc(F)cc1`, the Emax in assay [1] amounted to 105%. In assay [3], half-maximal inhibition (IC50) was put at 18 µM. Moreover, the EC50 in assay [2] worked out at 21 µM.

`CC1=Nc2ccc(Cl)cc2S(=O)(=O)N1` [DIAZOXIDE] gave an EC50 in assay [3] of 20.3 µM.
